The text below walks through data of BindingDB's records for doi:10.1021/jm030565g (Glaxosmithkline, 2004).

The nature of experiment [1]: Effective concentration for lipogenesis induced by retinoid X receptor alpha in C3H10T1/2 clone 8 fibroblast cells; Partial agonist.
Experiment [2] can be described thus: Inhibitory concentration for lipogenesis induced by retinoic acid receptor alpha in C3H10T1/2 clone 8 fibroblast cells.
A short description of experiment [3]: Effective concentration for lipogenesis induced by retinoid X receptor alpha in C3H10T1/2 clone 8 fibroblast cells.
The nature of experiment [4]: Effective concentration for retinoic acid receptor alpha induced lipogenesis in C3H10T1/2 clone 8 fibroblast cells.
The target of experiment [5] is T1, Retinoic acid receptor RXR-alpha (Homo sapiens, UniProt P19793).
T1 sequence (P19793 whole entry): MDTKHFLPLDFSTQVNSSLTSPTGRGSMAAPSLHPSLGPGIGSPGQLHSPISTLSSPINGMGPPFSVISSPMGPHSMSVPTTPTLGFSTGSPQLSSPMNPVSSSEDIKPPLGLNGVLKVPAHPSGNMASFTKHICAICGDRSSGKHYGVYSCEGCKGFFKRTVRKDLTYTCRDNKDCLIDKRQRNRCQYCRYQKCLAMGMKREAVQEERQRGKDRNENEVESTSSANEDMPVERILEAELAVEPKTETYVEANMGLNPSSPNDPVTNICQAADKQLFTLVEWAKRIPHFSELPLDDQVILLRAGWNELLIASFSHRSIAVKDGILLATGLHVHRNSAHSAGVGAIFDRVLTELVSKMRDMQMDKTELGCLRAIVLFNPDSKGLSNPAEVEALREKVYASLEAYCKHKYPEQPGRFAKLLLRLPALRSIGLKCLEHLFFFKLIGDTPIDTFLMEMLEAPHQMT
The experiment is described as follows: Effective concentration for lipogenesis induced by retinoid X receptor alpha in C3H10T1/2 clone 8 fibroblast cells. The essentials:
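Lipogenesis measured in C3H10T1/2 clone 8 fibroblasts as triglyceride accumulation, used as a surrogate marker of RXR activity.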

Molecules are shown by their SMILES.

Turning to `CCCOc1cc2c(cc1C1CCCc3oc(/C=C/C(=O)O)cc31)C(C)(C)CCC2(C)C` (stereo unspecified) [(E)-3-[4-(5,5,8,8-Tetramethyl-3-propoxy-5,6,7,8-tetrahydro-naphthalen-2-yl)-4,5,6,7-tetrahydro-benzofuran-2-yl]-acrylic acid], in experiment [1], the EC50 (as a rule, the concentration needed to bring the measured effect to its halfway point) was 0.04 µM. Moreover, the IC50 (in general, the concentration that gives 50% inhibition) in experiment [2] is above 1 µM.

`Cc1cc2c(cc1C1CCCc3oc(/C=C/C(=O)O)cc31)C(C)(C)CCC2(C)C` (stereo unspecified) [(E)-3-[4-(3,5,5,8,8-Pentamethyl-5,6,7,8-tetrahydro-naphthalen-2-yl)-4,5,6,7-tetrahydro-benzofuran-2-yl]-acrylic acid]: in experiment [3], a half-maximal response (EC50) required 3 µM.

In turn, `COc1cc2c(cc1C1CCCc3oc(/C=C/C(=O)O)cc31)C(C)(C)CCC2(C)C` (stereo unspecified) [(E)-3-[4-(3-Methoxy-5,5,8,8-tetramethyl-5,6,7,8-tetrahydro-naphthalen-2-yl)-4,5,6,7-tetrahydro-benzofuran-2-yl]-acrylic acid] showed an EC50 in experiment [1] of 0.123 µM.

Take `CN1Cc2oc(/C=C/C(=O)O)cc2C(c2ccc3c(c2)C(C)(C)CCC3(C)C)C1` (stereo unspecified): the EC50 in experiment [4] was above 10 µM; in experiment [3], 0.022 µM.

Consider `CC1(C)CCC(C)(C)c2cc(Cc3coc(/C=C/C(=O)O)c3)ccc21` [(E)-3-[4-(5,5,8,8-Tetramethyl-5,6,7,8-tetrahydro-naphthalen-2-ylmethyl)-furan-2-yl]-acrylic acid], for which, in experiment [4], the EC50 stood at 0.057 µM.

Take `Cc1oc(/C=C/C(=O)O)cc1Cc1ccc2c(c1)C(C)(C)CCC2(C)C` [(E)-3-[5-Methyl-4-(5,5,8,8-tetramethyl-5,6,7,8-tetrahydro-naphthalen-2-ylmethyl)-furan-2-yl]-acrylic acid]: the EC50 is above 1 µM in experiment [4] and 1 µM in experiment [3].

The compound `CC1(C)CCC(C)(C)c2cc(C3CCCc4oc(C=C5SC(O)=NC5=O)cc43)ccc21` (stereo unspecified) [5-[1-[4-(5,5,8,8-Tetramethyl-5,6,7,8-tetrahydro-naphthalen-2-yl)-4,5,6,7-tetrahydro-benzofuran-2-yl]-meth-(E)-ylidene]-thiazolidine-2,4-dione] returned an EC50 in experiment [3] of 0.005 µM.

For `CC1(C)CCC(C)(C)c2cc(C3CCCc4sc(/C=C/C(=O)O)cc43)ccc21` (stereo unspecified) [(E)-3-[4-(5,5,8,8-Tetramethyl-5,6,7,8-tetrahydro-naphthalen-2-yl)-4,5,6,7-tetrahydro-benzo[b]thiophen-2-yl]-acrylic acid], the EC50 in experiment [3] worked out at 0.072 µM.

For `CC1(C)CCC(C)(C)c2cc(C3CCCc4oc(/C=C/C(=O)O)cc43)ccc21` (stereo unspecified) [(E)-3-[4-(5,5,8,8-Tetramethyl-5,6,7,8-tetrahydro-naphthalen-2-yl)-4,5,6,7-tetrahydro-benzofuran-2-yl]-acrylic acid], the EC50 in experiment [5] came to 0.004 µM; in experiment [3] it was 0.66 µM.

`C/C(=C\C(=O)O)c1cc2c(o1)CCCC2c1ccc2c(c1)C(C)(C)CCC2(C)C` (stereo unspecified) had an EC50 in experiment [3] of 0.01 µM.

For `CC1(C)CCC(C)(C)c2cc(C3CCCc4oc(/C=C/C(=O)O)nc43)ccc21` (stereo unspecified) [(E)-3-[4-(5,5,8,8-Tetramethyl-5,6,7,8-tetrahydro-naphthalen-2-yl)-4,5,6,7-tetrahydro-benzooxazol-2-yl]-acrylic acid], the EC50 is above 10 µM in experiment [4] and 0.749 µM in experiment [3].
